# Screens deposited in PubChem by several laboratories.
# A selection: hits, their analogues and other compounds. The true share with any hit is near 3.2%.
# NR2E3 ag-1 – NR2E3 (human) agonism; hit rate 0.12% among 320,000; Q9Y5X4; inhibition of corepressor binding, % at 4.78 µM; GST-NR2E3/biotin-RetCOR TR-FRET, 1536-well;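 active means percent inhibition above the cutoff of mean plus 3 SD of all tested compounds, set per screening campaign, cut at about 20% in these data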;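 further: 0% = DMSO wells and 100% = biotin wells as full block of FRET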
# Target sequence (Q9Y5X4 whole entry, looked up): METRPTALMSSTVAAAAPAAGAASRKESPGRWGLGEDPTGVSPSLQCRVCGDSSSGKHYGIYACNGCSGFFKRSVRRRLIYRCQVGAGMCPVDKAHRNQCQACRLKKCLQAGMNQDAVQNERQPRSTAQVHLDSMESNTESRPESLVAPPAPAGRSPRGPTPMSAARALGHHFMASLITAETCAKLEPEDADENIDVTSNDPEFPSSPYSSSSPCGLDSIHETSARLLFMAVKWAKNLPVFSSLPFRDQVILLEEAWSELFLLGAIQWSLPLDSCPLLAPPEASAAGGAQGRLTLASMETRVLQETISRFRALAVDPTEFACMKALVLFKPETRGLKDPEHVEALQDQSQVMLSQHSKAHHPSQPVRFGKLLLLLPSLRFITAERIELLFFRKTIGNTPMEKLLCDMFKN
#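 System: GST-NR2E3 and biotin-RetCOR proteins; probe or stimulus: 7 nM biotin-RetCOR; doses: compound at 4.8 µM, single dose; schedule: Compound–protein incubation for 5 h at 4 °C; detection: time-resolved FRET; read-out: percent inhibition; controls: biotin wells as high control, 0.6% DMSO wells as low control; format: 1536-well plates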
# NR2E3 ag-2 – human photoreceptor-specific nuclear receptor agonism; CHO-S Gal4-NCOR/VP16-NR2E3 two-hybrid, luciferase; inhibition of corepressor binding, % at 3.98 µM; hit rate 0.35% among 360,000; AID 602229;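 active means inhibition above the mean of all tested compounds plus 3 SD, cut at about 70% in these data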;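 further: 0% = DMSO with NR2E3 transfected cells and 100% = cells lacking NR2E3 construct; higher means lower luciferase signal from less NR2E3 corepressor binding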
# SMARCA2 activ – SMARCA2 function activation, primary screen; hit rate 1% among 370,000; MG213 cells, MMTV-luciferase reporter, dexamethasone, overnight; activation, % at 9.1 µM; in the data active means activation above about 7.8%;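 further: 0% = vehicle wells and 100% = reference activator wells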
# DAX1 inh-1 – inhibitors of DAX1 repression of SF-1 activated StAR promoter | hit rate 1.1% among 370,000 | HEK293T StAR-luciferase reporter, SF-1/DAX-1 repression relief | inhibition, % at 6.8 µM;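 active means inhibition above the mean over all tested compounds plus 3 SD, cut at about 3.6% in these data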;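 further: 0% = DAX-1 cells with DMSO and 100% = cells lacking DAX-1 with DMSO; higher inhibition means more luminescence from relief of DAX-1 repression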
# DAX1 inh-2 – NR0B1 (DAX1) inhibition | P51843 | HEK293 Gal4-DAX1 luciferase reporter, luminescence | inhibition, % at 6.75 µM | hit rate 0.99% among 340,000;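 active means inhibition above the mean over all tested compounds plus 3 SD, cut at about 4.2% in these data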;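 further: 0% = DAX1-transfected cells with DMSO and 100% = empty-vector control cells with DMSO; inhibition shows as a rise in luminescence from relieved DAX1 repression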
# JMJD2C inh – inhibitors of human GASC-1 (JMJD2C) demethylase. Q9H3R0. GST-JMJD2C(1-420) H3K9me3 demethylation, DELFIA europium. inhibition, % at 2.35 µM. hit rate 0.069% among 330,000. AID 2099;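 active means more than half of a compound's replicate wells show inhibition beyond 50%, single wells judged on their own value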;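 further: signal counts dimethyl H3K9 product captured on neutravidin plate; 0% = median of DMSO wells and 100% = 0.3 times that DMSO median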
# An asterisk follows results filed as active; . = not tested or not shown.
SMILES,NR2E3 ag-1,NR2E3 ag-2,SMARCA2 activ,DAX1 inh-1,DAX1 inh-2,JMJD2C inh
COCCCN1CCC2(CCC(c3ccccc3)CC2)C1=O (stereo not drawn),.,.,-1,1,.,.
O=c1cccccc1NN=C1CCCCC1,-2,-118,7,2,5.8*,-6
CCn1c(C)nc2cc(C(=O)NNC(=S)Nc3ccc(F)cc3)ccc21,-4,-47,2,3.7*,2,6
CC(C)Nc1nnc(SCC(=O)Nc2ccc3c(c2)C(=O)c2ccccc2C3=O)s1,1,-75,4,1,-2,-2
CN(Cc1ccc(Cl)cc1Cl)C(=O)CCNC(=O)c1ccco1,0,2,-3,2,1,-16
N#Cc1cnc2cc(-c3ccccc3)nn2c1N,0,-30,1,0,.,-2
CN(C)c1ccc(C(=O)Nc2nc3c(s2)CCCC3)cc1,0,-98,0,3.8*,-2,3
C=CCNC(=O)C1(S(=O)(=O)c2ccccc2)CC=CC1,2,-46,0,1,5.2*,2
CCN(C(=O)[C@@H]1CC(=O)O[C@@H]1c1ccccc1)c1ccccc1,.,.,0,-1,.,.
COc1ccccc1/C=N/NC(=O)c1ccc2c(c1)OCO2,3,-40,2,0,4.3*,2
COc1ccc2c(c1)OC/C(=C/c1cccs1)C2=O,-3,-108,3,4.2*,2,-2
Cc1ccc(N=Cc2c(O)[nH]c3ccccc23)c([N+](=O)[O-])c1,2,-89,7,4.1*,0,-1
O=C(NC1CCCCN(Cc2cccc(F)c2)C1=O)c1ccc(F)cc1 (stereo not drawn),.,.,-1,0,.,.
CCOC(=O)C(=O)N1CCC(C(=O)NC2CCCc3ccccc32)CC1 (stereo not drawn),.,.,-7,0,.,.
COc1ccc(-n2nnnc2SCC(=O)Nc2ccccc2N2CCOCC2)cc1OC,1,-7,1,0,4.3*,3
O=C(NCCN1C(=O)C2C3C=CC(C3)C2C1=O)Nc1ccccc1 (stereo not drawn),3,-16,0,2,0,1
CCOC(=O)[C@]12CCCC3=C1N(CCC3)C(=O)[C@@H](CC(=O)NCc1ccccc1)C2,.,.,0,-1,.,.
O=C(Nc1ccon1)c1ccc(OC2CCCC2)cc1,-2,1,0,4.5*,0,4
CC(=O)N1CCN(C(=O)CN2C(=O)CC(C)(C)S(=O)(=O)c3ccccc32)CC1,.,.,3,1,.,.
CCCC1=NN2C(=N)/C(=C\c3cc(C)n(Cc4ccccc4)c3C)C(=O)N=C2S1,5,13,-3,0,0,6
Cc1cccc(C)c1-n1nnnc1-c1nc2ccccc2[nH]c1=O,.,-9,1,-1,.,.
Cc1noc(C)c1COc1ccc(C(=O)NCc2cccs2)cc1,.,-14,-2,-1,-1,11
O=C(CN(Cc1ccco1)C(=O)c1cc(=O)[nH]c2ccccc12)Nc1ccccc1C(F)(F)F,0,8,1,0,6.3*,-4
COc1ccc(N2CCN(CCCNC(=O)COc3ccc(C)cc3)CC2)cc1,.,.,-5,-1,.,.
CCOC(=O)CCSc1nc(C)c2cc(C)c(C)cc2n1,-2,-35,3,0,-1,1
SMILES,NR2E3 ag-1,NR2E3 ag-2,SMARCA2 activ,DAX1 inh-1,DAX1 inh-2,JMJD2C inh
COC(c1ccccc1)c1nnc(CCC(=O)N(C)C(C2CC2)C2CC2)o1 (stereo not drawn),5,-44,4,0,5.2*,16
Cc1ccsc1/C=C1\Oc2cc(O)ccc2C1=O,.,-40,7,4.5*,2,.
O=C1C=C[C@H]2CC[C@@H](O)[C@@H]1[C@@H]2Sc1ccccc1,.,.,4,-1,.,.
Cn1c(CNC(=O)c2ccc(F)cc2)cc2ccccc21,3,21,2,-1,4.3*,-7
O=C(/C=C/c1ccc([N+](=O)[O-])cc1)OCc1cnc(-c2ccccc2)o1,-1,16,-2,0,6.1*,-6
Cc1cccc(NC(=O)C(=O)NCc2ccccn2)c1,-5,-41,5,2,4.3*,4
Cc1ccc2c(c1)NC(=O)C(CC(=O)NCCN(CC(C)C)CC(C)C)O2 (stereo not drawn),1,11,1,1,5.7*,1
C/C(=N\NC(=O)c1nn(C)cc1Br)c1ccncc1,-3,-43,1,2,7.6*,9
